Results published in ChEMBL document CHEMBL1154352, “Toll-like receptor 7 selective synthetic oligoribonucleotide agonists: synthesis and structure-activity relationship studies” (J Med Chem, 2009).
Calls of active or inactive are those of the source. No cut-off for these calls is given here.

Key:
[1] = target: T1, Toll-like receptor 9 (Mus musculus) (UniProt Q9EQU3); experiment: Activation of mouse TLR9 expressed in HEK293 assessed as induction of NF-kappaB activity reporter gene assay; assay type: cell-based
T1 sequence (whole entry): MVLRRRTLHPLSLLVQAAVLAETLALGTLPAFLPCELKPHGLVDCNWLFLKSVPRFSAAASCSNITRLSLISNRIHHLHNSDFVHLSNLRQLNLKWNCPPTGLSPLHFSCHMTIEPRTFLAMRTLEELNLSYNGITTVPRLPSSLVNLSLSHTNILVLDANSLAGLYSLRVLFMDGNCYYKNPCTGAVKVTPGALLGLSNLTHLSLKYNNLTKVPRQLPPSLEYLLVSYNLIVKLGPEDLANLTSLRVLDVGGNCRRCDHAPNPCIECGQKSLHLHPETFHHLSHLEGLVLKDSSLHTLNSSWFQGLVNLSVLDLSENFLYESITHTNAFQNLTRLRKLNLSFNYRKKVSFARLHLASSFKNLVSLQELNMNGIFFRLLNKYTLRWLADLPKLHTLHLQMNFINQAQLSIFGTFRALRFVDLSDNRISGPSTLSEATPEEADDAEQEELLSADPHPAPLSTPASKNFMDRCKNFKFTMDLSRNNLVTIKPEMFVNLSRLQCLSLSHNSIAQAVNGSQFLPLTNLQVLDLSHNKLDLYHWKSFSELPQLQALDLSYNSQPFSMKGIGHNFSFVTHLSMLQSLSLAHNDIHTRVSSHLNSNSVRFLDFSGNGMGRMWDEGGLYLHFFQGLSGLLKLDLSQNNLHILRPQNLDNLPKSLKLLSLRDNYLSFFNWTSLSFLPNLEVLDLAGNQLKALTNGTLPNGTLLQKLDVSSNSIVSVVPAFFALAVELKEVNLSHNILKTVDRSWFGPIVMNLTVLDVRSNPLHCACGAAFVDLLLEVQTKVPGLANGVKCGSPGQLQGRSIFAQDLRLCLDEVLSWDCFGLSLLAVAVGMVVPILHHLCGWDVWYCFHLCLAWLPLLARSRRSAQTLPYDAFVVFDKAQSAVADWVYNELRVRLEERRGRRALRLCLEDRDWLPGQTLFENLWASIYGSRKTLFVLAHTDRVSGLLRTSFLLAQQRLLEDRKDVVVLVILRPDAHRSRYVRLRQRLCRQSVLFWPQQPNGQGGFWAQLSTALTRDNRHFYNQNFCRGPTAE

[2] = tested on: PBMC; experiment: Immunomodulatory activity in human PBMC assessed as induction of IFN-alpha at 100 ug/ml after 24 hrs
[3] = target: Toll-like receptor 3 (Homo sapiens) (UniProt O15455); experiment: Activation of human TLR3 expressed in HEK293 assessed as induction of NF-kappaB activity reporter gene assay; assay type: cell-based
Chain of Toll-like receptor 3 (Homo sapiens) (O15455 whole entry): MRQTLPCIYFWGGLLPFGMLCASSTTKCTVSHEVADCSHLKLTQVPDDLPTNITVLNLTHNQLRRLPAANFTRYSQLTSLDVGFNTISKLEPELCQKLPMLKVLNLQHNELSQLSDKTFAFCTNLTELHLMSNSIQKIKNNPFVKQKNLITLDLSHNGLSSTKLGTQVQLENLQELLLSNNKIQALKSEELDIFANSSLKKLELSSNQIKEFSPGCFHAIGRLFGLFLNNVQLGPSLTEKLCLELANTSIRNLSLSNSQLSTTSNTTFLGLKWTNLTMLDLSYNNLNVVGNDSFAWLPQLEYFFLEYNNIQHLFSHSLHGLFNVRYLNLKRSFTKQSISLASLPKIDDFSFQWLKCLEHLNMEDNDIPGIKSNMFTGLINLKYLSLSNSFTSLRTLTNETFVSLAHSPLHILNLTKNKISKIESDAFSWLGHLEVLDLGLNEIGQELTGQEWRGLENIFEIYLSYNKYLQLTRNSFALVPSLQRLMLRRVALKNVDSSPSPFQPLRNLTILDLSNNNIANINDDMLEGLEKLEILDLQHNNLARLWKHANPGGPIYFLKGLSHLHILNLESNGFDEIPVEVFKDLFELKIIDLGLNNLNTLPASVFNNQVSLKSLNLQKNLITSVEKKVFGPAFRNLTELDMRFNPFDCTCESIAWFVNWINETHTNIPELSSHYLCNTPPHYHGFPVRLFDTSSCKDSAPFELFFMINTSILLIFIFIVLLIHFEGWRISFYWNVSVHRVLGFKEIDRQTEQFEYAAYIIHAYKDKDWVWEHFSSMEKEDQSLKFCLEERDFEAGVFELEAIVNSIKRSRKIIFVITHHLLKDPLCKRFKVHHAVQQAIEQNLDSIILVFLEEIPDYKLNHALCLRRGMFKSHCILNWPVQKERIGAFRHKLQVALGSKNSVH

[4] = tested on: PBMC; experiment: Immunomodulatory activity in human PBMC assessed as induction of IL12 at 100 ug/ml after 24 hrs; assay type: functional, cell-based
Method in brief: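 Human PBMCs plated at 5 × 10^6 cells/mL; compounds dissolved in PBS added at various concentrations, 37 °C for 24 h. Supernatant cytokines/chemokines quantified with human Luminex multiplex kit.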

Row | Activity [1] | Activity [3] | SMILES | IFN-alpha [2] [pg/mL] | Activity [4] [pg/mL]
1 | inactive | inactive | Nc1ccn([C@@H]2O[C@H](COP(=O)(S)O[C@H]3[C@@H](O)[C@H](n4ccc5c(=O)[nH]c(N)nc54)O[C@@H]3COP(=O)(S)O[C@H]3[C@@H](O)[C@H](n4cnc5c(N)ncnc54)O[C@@H]3COP(=O)(S)O[C@H]3[C@@H](O)[C@H](n4cnc5c(N)ncnc54)O[C@@H]3COP(=O)(S)O[C@H]3[C@@H](O)[C@H](n4ccc5c(=O)[nH]c(N)nc54)O[C@@H]3COP(=O)(S)O[C@H]3[C@@H](O)[C@H](n4ccc(=O)[nH]c4=O)O[C@@H]3COP(=O)(S)O[C@H]3[C@@H](O)[C@H](n4ccc(=O)[nH]c4=O)O[C@@H]3COP(=O)(S)O[C@H]3[C@@H](O)[C@H](n4cnc5c(N)ncnc54)O[C@@H]3COP(=O)(S)O[C@H]3[C@@H](O)[C@H](n4cnc5c(N)ncnc54)O[C@@H]3CO)[C@@H](OP(=O)(S)OC[C@H]3O[C@@H](n4ccc(=O)[nH]c4=O)[C@H](O)[C@@H]3OP(=O)(S)OC[C@H]3O[C@@H](n4ccc(=O)[nH]c4=O)[C@H](O)[C@@H]3OP(=O)(S)OCC(O)COP(=O)(S)O[C@H]3[C@@H](O)[C@H](n4ccc(=O)[nH]c4=O)O[C@@H]3COP(=O)(S)O[C@H]3[C@@H](O)[C@H](n4ccc(=O)[nH]c4=O)O[C@@H]3COP(=O)(S)O[C@H]3[C@@H](O)[C@H](n4ccc(N)nc4=O)O[C@@H]3COP(=O)(S)O[C@H]3[C@@H](O)[C@H](n4ccc5c(=O)[nH]c(N)nc54)O[C@@H]3COP(=O)(S)O[C@H]3[C@@H](O)[C@H](n4cnc5c(N)ncnc54)O[C@@H]3COP(=O)(S)O[C@H]3[C@@H](O)[C@H](n4cnc5c(N)ncnc54)O[C@@H]3COP(=O)(S)O[C@H]3[C@@H](O)[C@H](n4ccc5c(=O)[nH]c(N)nc54)O[C@@H]3COP(=O)(S)O[C@H]3[C@@H](O)[C@H](n4ccc(=O)[nH]c4=O)O[C@@H]3COP(=O)(S)O[C@H]3[C@@H](O)[C@H](n4ccc(=O)[nH]c4=O)O[C@@H]3COP(=O)(S)O[C@H]3[C@@H](O)[C@H](n4cnc5c(N)ncnc54)O[C@@H]3COP(=O)(S)O[C@H]3[C@@H](O)[C@H](n4cnc5c(N)ncnc54)O[C@@H]3CO)[C@H]2O)c(=O)n1 (some centres not stated) | 95.5 | 401
2 | inactive | inactive | Nc1ccn([C@@H]2O[C@H](COP(=O)(S)O[C@H]3[C@@H](O)[C@H](n4cnc5c(N)ncnc54)O[C@@H]3COP(=O)(S)O[C@H]3[C@@H](O)[C@H](n4cnc5c(N)ncnc54)O[C@@H]3CO)[C@@H](OP(=O)(S)OC[C@H]3O[C@@H](n4ccc(=O)[nH]c4=O)[C@H](O)[C@@H]3OP(=O)(S)OC[C@H]3O[C@@H](n4ccc5c(=O)[nH]c(N)nc54)[C@H](O)[C@@H]3OP(=O)(S)OC[C@H]3O[C@@H](n4cnc5c(N)ncnc54)[C@H](O)[C@@H]3OP(=O)(S)OC[C@H]3O[C@@H](n4cnc5c(N)ncnc54)[C@H](O)[C@@H]3OP(=O)(S)OC[C@H]3O[C@@H](n4ccc5c(=O)[nH]c(N)nc54)[C@H](O)[C@@H]3OP(=O)(S)OC[C@H]3O[C@@H](n4ccc(N)nc4=O)[C@H](O)[C@@H]3OP(=O)(S)OC[C@H]3O[C@@H](n4ccc(=O)[nH]c4=O)[C@H](O)[C@@H]3OP(=O)(S)OC[C@H]3O[C@@H](n4ccc5c(=O)[nH]c(N)nc54)[C@H](O)[C@@H]3OP(=O)(S)OCC(O)COP(=O)(S)O[C@H]3[C@@H](O)[C@H](n4ccc5c(=O)[nH]c(N)nc54)O[C@@H]3COP(=O)(S)O[C@H]3[C@@H](O)[C@H](n4ccc(=O)[nH]c4=O)O[C@@H]3COP(=O)(S)O[C@H]3[C@@H](O)[C@H](n4ccc(N)nc4=O)O[C@@H]3COP(=O)(S)O[C@H]3[C@@H](O)[C@H](n4ccc5c(=O)[nH]c(N)nc54)O[C@@H]3COP(=O)(S)O[C@H]3[C@@H](O)[C@H](n4cnc5c(N)ncnc54)O[C@@H]3COP(=O)(S)O[C@H]3[C@@H](O)[C@H](n4cnc5c(N)ncnc54)O[C@@H]3COP(=O)(S)O[C@H]3[C@@H](O)[C@H](n4ccc5c(=O)[nH]c(N)nc54)O[C@@H]3COP(=O)(S)O[C@H]3[C@@H](O)[C@H](n4ccc(=O)[nH]c4=O)O[C@@H]3COP(=O)(S)O[C@H]3[C@@H](O)[C@H](n4ccc(N)nc4=O)O[C@@H]3COP(=O)(S)O[C@H]3[C@@H](O)[C@H](n4cnc5c(N)ncnc54)O[C@@H]3COP(=O)(S)O[C@H]3[C@@H](O)[C@H](n4cnc5c(N)ncnc54)O[C@@H]3CO)[C@H]2O)c(=O)n1 (some centres not stated) | 28.7 | 240
3 | inactive | inactive | Nc1ccn([C@@H]2O[C@H](COP(=O)(S)O[C@H]3[C@@H](O)[C@H](n4ccc5c(=O)[nH]c(N)nc54)O[C@@H]3CO[C@H]3[C@@H](O)[C@H](n4cnc5c(N)ncnc54)O[C@@H]3COP(=O)(S)O[C@H]3[C@@H](O)[C@H](n4ccc5c(=O)[nH]c(N)nc54)O[C@@H]3COP(=O)(S)O[C@H]3[C@@H](O)[C@H](n4ccc(=O)[nH]c4=O)O[C@@H]3COP(=O)(S)O[C@H]3[C@@H](O)[C@H](n4ccc(N)nc4=O)O[C@@H]3COP(=O)(S)O[C@H]3[C@@H](O)[C@H](n4ccc5c(=O)[nH]c(N)nc54)O[C@@H]3COP(=O)(S)O[C@H]3[C@@H](O)[C@H](n4ccc(=O)[nH]c4=O)O[C@@H]3COP(=O)(S)O[C@H]3[C@@H](O)[C@H](n4ccc(=O)[nH]c4=O)O[C@@H]3CO)[C@@H](OP(=O)(S)OC[C@H]3O[C@@H](n4ccc(=O)[nH]c4=O)[C@H](O)[C@@H]3OP(=O)(S)OC[C@H]3O[C@@H](n4ccc(=O)[nH]c4=O)[C@H](O)[C@@H]3OP(=O)(S)OCC(O)COP(=O)(S)O[C@H]3[C@@H](O)[C@H](n4ccc(=O)[nH]c4=O)O[C@@H]3COP(=O)(S)O[C@H]3[C@@H](O)[C@H](n4ccc(=O)[nH]c4=O)O[C@@H]3COP(=O)(S)O[C@H]3[C@@H](O)[C@H](n4ccc(N)nc4=O)O[C@@H]3COP(=O)(S)O[C@H]3[C@@H](O)[C@H](n4ccc5c(=O)[nH]c(N)nc54)O[C@@H]3CO[C@H]3[C@@H](O)[C@H](n4cnc5c(N)ncnc54)O[C@@H]3COP(=O)(S)O[C@H]3[C@@H](O)[C@H](n4ccc5c(=O)[nH]c(N)nc54)O[C@@H]3COP(=O)(S)O[C@H]3[C@@H](O)[C@H](n4ccc(=O)[nH]c4=O)O[C@@H]3COP(=O)(S)O[C@H]3[C@@H](O)[C@H](n4ccc(N)nc4=O)O[C@@H]3COP(=O)(S)O[C@H]3[C@@H](O)[C@H](n4ccc5c(=O)[nH]c(N)nc54)O[C@@H]3COP(=O)(S)O[C@H]3[C@@H](O)[C@H](n4ccc(=O)[nH]c4=O)O[C@@H]3COP(=O)(S)O[C@H]3[C@@H](O)[C@H](n4ccc(=O)[nH]c4=O)O[C@@H]3CO)[C@H]2O)c(=O)n1 (some centres not stated) | 145 | 1370
